Reference: publication PMC10963326 (Heliyon, 2024)

Columns and labels:
[1] = target: human thrombin (Homo sapiens, UniProt P00734); assay: Direct inhibition of human thrombin, chromogenic substrate; type: biochemical; conditions: highest concentration tested of 600 μM, data not shown
In short: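 Thrombin 6 nM final in 20 mM Tris-HCl pH 7.4, 100 mM NaCl, 2.5 mM CaCl2, 0.1% PEG8000, with or without 0.02% Tween80, at 25 or 37 °C. Test compound (DMSO vehicle) added, then either 10 min preincubation or none. Spectrozyme TH at 50 μM final; initial A405 rate. Residual activity was the ratio to the no-compound rate, fitted to a logistic equation for IC50, HS and ΔY.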

[2] = target: thrombin exosite 1; conditions: binding to exosite 1 ref 21; cited from earlier work

Row | inhibition of thrombin [1] | Compound | Kd [2] [nM]
1 | did not inhibit | CCCCCCCCCCCCOS(=O)(=O)[O-].[Na+] [sodium dodecyl sulfate] | –
2 | – | [5 F]-Hir-(54–65)-(SO3^−) [HirP] | 28
